Assay results from ChEMBL document CHEMBL2440006, “Mastering tricyclic ring systems for desirable functional cannabinoid activity” (Eur J Med Chem, 2013).
Calls of active or inactive are those of the source. The rule behind the calls is not given here.

Columns and labels:
[1] = target: Cannabinoid receptor 1 (Rattus norvegicus, UniProt P20272); test: Displacement of [3H]-CP55940 from CB1 receptor in rat brain homogenate after 1.5 hrs by microbeta liquid scintillation counting analysis; format: tissue-based
How it was run: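 Membranes from rat brain homogenate (CB1) or HEK293 cells expressing human CB2. […] GF/B filtration, then scintillation counting. […] IC50 by three-parameter logistic fit, Ki by Cheng-Prusoff. Three experiments in triplicate.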

[2] = Selectivity ratio of Ki for rat CB1 receptor to Ki for human CB2 receptor
[3] = target: T1, Cannabinoid receptor 2 (Homo sapiens, UniProt P34972); test: Displacement of [3H]-CP55940 from human CB2 receptor expressed in HEK293 cells after 1.5 hrs by microbeta liquid scintillation counting analysis; format: cell-based
How it was run: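 Membranes from rat brain homogenate (CB1) or HEK293 cells expressing human CB2. GF/B filtration, then scintillation counting. IC50 by three-parameter logistic fit, Ki by Cheng-Prusoff. Three experiments in triplicate.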

[4] = target: Cannabinoid receptor 1 (Homo sapiens) (UniProt P21554); test: Induction of human CB1 receptor internalization expressed in HEK293 cells at 10 uM relative to CP55940; format: cell-based
How it was run: (§1)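 Cells stably expressing human CB1 or human CB2 receptors, exposed to test compound alone. […] Mean of two determinations.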

[5] = target: T1, Cannabinoid receptor 2; test: Induction of human CB2 receptor internalization expressed in HEK293 cells at 10 uM relative to CP55940; format: cell-based; how it was run: as §1
[6] = target: T1, Cannabinoid receptor 2; test: Reduction of CP55940-induced human CB2 receptor internalization expressed in HEK293 cells at 3 uM relative to control; format: cell-based; set-up: scale not given: the % may be the effect or the level left
[7] = target: Cannabinoid receptor 1 (Homo sapiens) (UniProt P21554); test: Agonist activity at human recombinant CB1 receptor expressed in CHO cells after 1 hr by [35S]GTPgammaS binding assay relative to CP55940; format: functional, cell-based
How it was run: (§2)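 Membranes from CHO cells expressing hCB1 or hCB2, preincubated at least 15 min on ice with 30 μM GDP solution. GTP-γ-[35S] with WGA-PVT SPA beads. Eight concentrations, 0.001–10 μM, in duplicate. Incubated 1 h at room temperature, centrifuged, then a further 1 h before counting. […] Mean of two determinations.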

[8] = target: T1, Cannabinoid receptor 2; test: Partial agonist activity at human recombinant CB2 receptor expressed in CHO cells after 1 hr by [35S]GTPgammaS binding assay relative to CP55940; format: functional, cell-based; how it was run: as §2
[9] = target: Cannabinoid receptor 1 (Homo sapiens) (UniProt P21554); test: Partial agonist activity at human recombinant CB1 receptor expressed in CHO cells after 1 hr by [35S]GTPgammaS binding assay relative to CP55940; format: functional, cell-based; how it was run: as §2
[10] = target: T1, Cannabinoid receptor 2; test: Inverse agonist activity at human recombinant CB2 receptor expressed in CHO cells after 1 hr by [35S]GTPgammaS binding assay relative to CP55940; format: functional, cell-based; how it was run: as §2

Cannabinoid receptor 1 (Homo sapiens), sequence (P21554 whole entry): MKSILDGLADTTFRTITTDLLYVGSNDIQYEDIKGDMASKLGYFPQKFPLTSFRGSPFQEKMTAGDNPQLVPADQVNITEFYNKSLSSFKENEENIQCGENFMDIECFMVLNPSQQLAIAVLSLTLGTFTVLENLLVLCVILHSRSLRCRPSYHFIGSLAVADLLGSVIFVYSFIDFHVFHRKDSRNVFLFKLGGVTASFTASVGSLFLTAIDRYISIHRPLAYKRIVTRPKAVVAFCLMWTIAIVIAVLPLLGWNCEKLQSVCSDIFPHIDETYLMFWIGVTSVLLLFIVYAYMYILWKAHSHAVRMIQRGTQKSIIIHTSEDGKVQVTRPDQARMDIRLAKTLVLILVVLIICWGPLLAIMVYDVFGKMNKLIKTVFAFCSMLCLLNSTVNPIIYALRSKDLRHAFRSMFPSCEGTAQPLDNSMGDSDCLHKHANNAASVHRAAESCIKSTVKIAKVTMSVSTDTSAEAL
T1 sequence (P34972 whole entry): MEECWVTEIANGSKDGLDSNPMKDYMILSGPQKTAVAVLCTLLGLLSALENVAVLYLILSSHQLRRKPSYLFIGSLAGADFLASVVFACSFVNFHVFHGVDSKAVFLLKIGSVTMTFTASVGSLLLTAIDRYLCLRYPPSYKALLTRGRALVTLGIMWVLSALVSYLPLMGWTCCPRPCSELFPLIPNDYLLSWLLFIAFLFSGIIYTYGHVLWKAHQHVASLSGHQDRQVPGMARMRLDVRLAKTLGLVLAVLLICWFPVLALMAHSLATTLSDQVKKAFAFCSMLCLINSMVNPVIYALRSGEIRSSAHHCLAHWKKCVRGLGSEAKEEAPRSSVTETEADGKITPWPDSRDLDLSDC
Cannabinoid receptor 1, sequence (P20272 whole entry): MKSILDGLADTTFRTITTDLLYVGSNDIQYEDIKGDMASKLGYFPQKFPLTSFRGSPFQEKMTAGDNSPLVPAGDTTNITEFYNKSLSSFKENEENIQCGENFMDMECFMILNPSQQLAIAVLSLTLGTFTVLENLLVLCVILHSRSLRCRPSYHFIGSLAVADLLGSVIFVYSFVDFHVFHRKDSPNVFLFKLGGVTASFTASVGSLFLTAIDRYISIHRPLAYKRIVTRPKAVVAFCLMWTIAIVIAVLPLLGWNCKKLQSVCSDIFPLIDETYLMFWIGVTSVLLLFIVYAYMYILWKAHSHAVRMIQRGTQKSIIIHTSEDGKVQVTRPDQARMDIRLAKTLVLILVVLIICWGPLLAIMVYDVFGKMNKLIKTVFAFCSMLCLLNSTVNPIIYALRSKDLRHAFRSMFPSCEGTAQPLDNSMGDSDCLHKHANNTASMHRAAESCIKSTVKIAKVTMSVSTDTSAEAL

SMILES | Ki ([1]; read-out: Ki) | Ratio Ki [2] | Ki ([3]; read-out: Ki) | Activity [4] | Activity [5] | further results
O=C(c1ccc2c(c1)c1ccccc1n2CCCl)N1CCCCC1 | 2360 nM | 4.55 | 519 nM |  |  | 
O=C(c1ccc2c(c1)c1ccccc1n2Cc1ccccn1)N1CCCCC1 | 403 nM | 1.87 | 215 nM |  |  | 
CC(C)(C)OC(=O)NCCCn1c2ccccc2c2cc(C(=O)N3CCS(=O)(=O)CC3)ccc21 |  |  |  |  |  | Ki [1]: Not Active; Ki ([3]; hek293): Not Active
CCCCCn1c2ccccc2c2cc(C(=O)OCC)ncc21 | 1860 nM | 1.36 | 1370 nM |  |  | 
O=C(c1ccc2c(c1)c1ccccc1n2CCCCl)N1CCCCC1 | 124 nM | 1.4 | 88 nM | 106% | 111% | 
CCCCCn1c2ccccc2c2cc(C(=O)CN3CCN(C)CC3)ccc21 | 1500 nM | 3.78 | 398 nM |  |  | 
CCCCCn1c2ccccc2c2cc(C(=O)N3CCCCC3)ncc21 | 136 nM | 3.86 | 35.3 nM | 128% | 101% | 
CCCCCn1c2ccccc2c2cc(C(=O)NCC(C)(C)C)ncc21 | 43.6 nM | 1.65 | 26.5 nM | 34.7% | 0.1% | Activity [6]: > 50%
CCCCCn1c2ccccc2c2cc(C(=O)NN3CCCCC3)ccc21 |  |  | 1610 nM |  |  | Ki [1]: Not Active
CCCCCn1c2ccccc2c2cc(C(=O)N3CCCCC3)ccc21 | 77 nM | 1.05 | 73 nM | 140% | 118% | Emax [7]: 73.6%; Emax [8]: 30.8%
CN(C)CCCn1c2ccccc2c2cc(C(=O)N3CCCCC3)ccc21 | 2390 nM | 5.92 | 403 nM |  |  | 
CCOC(=O)CCn1c2ccccc2c2cc(C(=O)N3CCS(=O)(=O)CC3)ccc21 |  |  |  |  |  | Ki [1]: Not Active; Ki ([3]; hek293): Not Active
CCCCCn1c2ccccc2c2cc(C(=O)N3CCS(=O)(=O)CC3)ccc21 | 440 nM | 1.96 | 225 nM | 23.9% | 91.5% | 
CCCCCn1c2ccccc2c2cc(C(=O)N3CCNCC3)ccc21 |  | 0.1 |  |  |  | 
NCCCn1c2ccccc2c2cc(C(=O)N3CCCCC3)ccc21 |  |  |  |  |  | Ki [1]: Not Active; Ki ([3]; hek293): Not Active
CCCCCn1c2ccccc2c2cc(C#N)ccc21 |  |  |  |  |  | Ki [1]: Not Active; Ki ([3]; hek293): Not Active
CCCCCn1c2ccc(C(=O)N3CCCCC3)cc2c2ccc(OC)cc21 |  | 1.71 |  | 33.4% | -1.1% | Emax [9]: 30.4%; Activity [6]: Active; Emax [10]: -76.4%
O=C(c1ccc2c(c1)c1ccccc1n2Cc1ccncc1)N1CCCCC1 | 393 nM | 4.32 | 91 nM | 74.9% | 66.3% | 
COCCCn1c2ccccc2c2cc(C(=O)N3CCCCC3)ccc21 | 1440 nM | 8.88 | 83 nM | 63.2% | 68.1% | 
CC(C)(C)OC(=O)NCCCn1c2ccccc2c2cc(C(=O)N3CCCCC3)ccc21 |  |  | 2690 nM |  |  | Ki [1]: Not Active
CCCCCn1c2ccccc2c2cc(C(=O)N3CCN(C)CC3)ccc21 | 123 nM | 3.47 | 35.4 nM | 84.7% | 43.9% | 
CCCCCCn1c2ccccc2c2cc(C(=O)N3CCCCC3)ccc21 | 241 nM | 2.51 | 96 nM | 122% | 77% | 
CCCCCn1c2ccccc2c2cc(C(=S)N3CCCCC3)ccc21 | 40.6 nM | 0.82 | 49.6 nM | 124% | 63% | 
COC(=O)CCCn1c2ccccc2c2cc(C(=O)N3CCCCC3)ccc21 | 1850 nM | 8.88 | 208 nM | 9.4% | 37.3% | 
O=C(c1ccc2c(c1)c1ccccc1n2CCN1CCCCC1)N1CCCCC1 |  |  |  |  |  | Ki [1]: Not Active; Ki ([3]; hek293): Not Active
CCCCCCCn1c2ccccc2c2cc(C(=O)N3CCCCC3)ccc21 | 943 nM | 1.14 | 827 nM |  |  | 

SMILES | Ki ([1]; read-out: Ki) | Ratio Ki [2] | Ki ([3]; read-out: Ki) | Activity [4] | Activity [5] | further results
CCCCCn1c2ccccc2c2cc(C(=O)N3CC[N+](C)(C)CC3)ccc21.[I-] |  |  |  |  |  | Ki [1]: Not Active; Ki ([3]; hek293): Not Active
CCCCCn1c2ccccc2c2cc(C(=O)CN3CCS(=O)(=O)CC3)ccc21 | 675 nM | 1.34 | 502 nM |  |  | 
CCCCCn1c2ccccc2c2cc(C(=O)c3ccccc3)ccc21 | 291 nM | 2.88 | 101 nM | 77% | 39.3% | Activity [6]: > 50%
CCCn1c2ccccc2c2cc(C(=O)N3CCCCC3)ccc21 | 600 nM | 1.15 | 521 nM |  |  | 
CCCCCn1c2ccccc2c2cc(C(=O)NCC3CCNCC3)ccc21 |  |  |  |  |  | Ki [1]: Not Active; Ki ([3]; hek293): Not Active
CCOC(=O)CCn1c2ccccc2c2cc(C(=O)N3CCN(C)CC3)ccc21 |  |  | 3380 nM |  |  | Ki [1]: Not Active
CCCCCn1c2ccccc2c2cc(CN3CCN(C)CC3)ccc21 | 244 nM | 0.33 | 740 nM |  |  | 
CCCCCn1c2ccccc2c2cc(C(=O)NC34CC5CC(CC(C5)C3)C4)ccc21 | 1450 nM | 5.03 | 288 nM |  |  | 
O=C(c1ccc2c(c1)c1ccccc1n2CC1CCOCC1)N1CCCCC1 | 19.5 nM | 0.98 | 20 nM | 142% | 86.2% | 
CCCCCn1c2ccccc2c2cc(C(=O)N3CCOCC3)ccc21 | 60 nM | 0.71 | 84.5 nM | 115% | 78.7% | 
CCCCCn1c2ccccc2c2cc(C(=O)OCc3ccncc3)ccc21 | 108 nM | 0.08 | 1390 nM |  |  | 
CCOC(=O)CCn1c2ccccc2c2cc(C(=O)N3CCCCC3)ccc21 | 4980 nM | 3.79 | 1310 nM |  |  | 
CCCCCn1c2ccccc2c2cc(C(=O)CN3CCCCC3)ccc21 | 3330 nM | 3.05 | 1090 nM | -20.4% | 103% | 
O=C(c1ccc2c(c1)c1ccccc1n2CCCN1CCCCC1)N1CCCCC1 |  |  | 2170 nM |  |  | Ki [1]: Not Active
O=C(c1ccc2c(c1)c1ccccc1n2Cc1cccnc1)N1CCCCC1 | 1020 nM | 1.71 | 600 nM |  |  | 
CCCCCn1c2ccccc2c2cc(C(=O)N(CC)CC)ccc21 | 105 nM | 2.03 | 51.8 nM | 102% | 53.1% | 
CCCCCn1c2ccccc2c2cc(CN3CCNCC3)ccc21 |  |  |  |  |  | Ki [1]: Not Active; Ki ([3]; hek293): Not Active
CCCCCn1c2ccccc2c2cc(C(=O)NN3CCCCC3)ncc21 | 354 nM | 2.07 | 171 nM |  |  | 
CCCCn1c2ccccc2c2cc(C(=O)N3CCCCC3)ccc21 | 63 nM | 0.24 | 264 nM | 84.8% | 67.9% | 
CCCCCn1c2ccccc2c2cc(C(=O)OCc3ccccn3)ccc21 | 679 nM | 0.35 | 1930 nM |  |  | 
CCCCCn1c2ccccc2c2cc(CN3CCCCC3)ccc21 | 122 nM | 0.33 | 370 nM | -11.1% | 79.6% | 
O=C(c1ccc2c(c1)c1ccccc1n2CCCN1CCS(=O)(=O)CC1)N1CCCCC1 | 2380 nM | 9.54 | 249 nM |  |  | 
CCCCCn1c2ccccc2c2cc(C(=O)NCCc3ccc(Cl)cc3)ccc21 |  |  |  |  |  | Ki [1]: Not Active
O=C(OCCCn1c2ccccc2c2cc(C(=O)N3CCCCC3)ccc21)N1CCS(=O)(=O)CC1 | 2260 nM | 30.9 | 73 nM | 65.6% | 27.9% | 
O=C(c1ccc2[nH]c3ccccc3c2c1)N1CCCCC1 |  |  |  |  |  | Ki [1]: Not Active; Ki ([3]; hek293): Not Active
